Calls of active or inactive are those of the source. No cut-off for these calls is given here.
Tests used:
Staphylococcus aureus = assay: Antimicrobial activity against Staphylococcus aureus after 5 to 12 hrs by micro broth dilution assay; assay type: functional, organism-based
Escherichia coli = assay: Antimicrobial activity against Escherichia coli after 5 to 12 hrs by micro broth dilution assay; assay type: functional, organism-based
U-87 MG [1] = assay: Induction of apoptosis in human U87MG cells assessed as viable cells at 20 uM after 72 hrs by annexin V-FITC/PI staining-based flow cytometric analysis (reference value: 93.12%); assay type: functional, U-87MG ATCC; settings: read-out: Activity
U-87 MG [2] = assay: Induction of apoptosis in human U87MG cells assessed as late apoptotic cells at 20 uM after 72 hrs by annexin V-FITC/PI staining-based flow cytometric analysis (reference value: 3.23%); assay type: functional, U-87MG ATCC
U-251 = assay: Antiproliferative activity against human U251 cells after 72 hrs by sulforhodamine B assay; assay type: functional, cell-based; settings: for IC50: U-251, 72 h
Summary of the method: (§1)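 Sulforhodamine B assay on glioma (U251, U87-MG) and colorectal (HCT-15, SW620) cancer cells. Cells were exposed to a range of compound concentrations for 72 h, then stained with SRB. IC50 values were derived from the dose–response. Doxorubicin served as positive control.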

SW-620 = assay: Antiproliferative activity against human SW620 cells after 72 hrs by sulforhodamine B assay; assay type: functional, cell-based; settings: for IC50: SW-620, 72 h; summary of the method: as §1
U-87 MG [3] = assay: Antiproliferative activity against human U87MG cells after 72 hrs by sulforhodamine B assay; assay type: functional, cell-based, U-87MG ATCC; settings: for inhibition: U-87MG ATCC; summary of the method: as §1
U-87 MG [4] = assay: Induction of apoptosis in human U87MG cells assessed as total apoptotic cells at 20 uM after 72 hrs by annexin V-FITC/PI staining-based flow cytometric analysis (reference value: 6.64%); assay type: functional, U-87MG ATCC
U-87 MG [5] = assay: Induction of apoptosis in human U87MG cells assessed as necrotic cells at 20 uM after 72 hrs by annexin V-FITC/PI staining-based flow cytometric analysis (reference value: 0.24%); assay type: functional, U-87MG ATCC
U-87 MG [6] = assay: Induction of apoptosis in human U87MG cells assessed as early apoptotic cells at 20 uM after 72 hrs by annexin V-FITC/PI staining-based flow cytometric analysis (reference value: 3.41%); assay type: functional, U-87MG ATCC
U-87 MG [7] = assay: Induction of apoptosis in human U87MG cells assessed as bright blue nuclear pyknosis at 20 uM by DAPI staining; assay type: functional, cell-based; settings: U-87MG ATCC
Summary of the method: (§2)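 U87-MG glioma cells were exposed to compound at 20 µM for 72 h, then double-stained with DAPI and propidium iodide. Cells were viewed by fluorescence microscopy. Condensed bright-blue DAPI nuclei were scored as apoptotic; red PI-stained cells were scored as necrotic.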

U-87 MG [8] = assay: Induction of apoptosis in human U87MG cells assessed as necrotic cells at 20 uM by PI staining; assay type: functional, cell-based; settings: U-87MG ATCC; summary of the method: as §2
HCT-15 = assay: Antiproliferative activity against human HCT15 cells after 72 hrs by sulforhodamine B assay; assay type: functional, cell-based; settings: for IC50: HCT-15, 72 h; summary of the method: as §1
U-87 MG [9] = assay: Induction of apoptosis in human U87MG cells assessed as viable cells at 10 uM after 72 hrs by annexin V-FITC/PI staining-based flow cytometric analysis (reference value: 93.12%); assay type: functional, U-87MG ATCC; settings: read-out: Activity
U-87 MG [10] = assay: Induction of apoptosis in human U87MG cells assessed as total apoptotic cells at 10 uM after 72 hrs by annexin V-FITC/PI staining-based flow cytometric analysis (reference value: 6.64%); assay type: functional, U-87MG ATCC
U-87 MG [11] = assay: Induction of apoptosis in human U87MG cells assessed as early apoptotic cells at 10 uM after 72 hrs by annexin V-FITC/PI staining-based flow cytometric analysis (reference value: 3.41%); assay type: functional, U-87MG ATCC
U-87 MG [12] = assay: Induction of apoptosis in human U87MG cells assessed as necrotic cells at 10 uM after 72 hrs by annexin V-FITC/PI staining-based flow cytometric analysis (reference value: 0.24%); assay type: functional, U-87MG ATCC
U-87 MG [13] = assay: Induction of apoptosis in human U87MG cells assessed as late apoptotic cells at 10 uM after 72 hrs by annexin V-FITC/PI staining-based flow cytometric analysis (reference value: 3.23%); assay type: functional, U-87MG ATCC
U-87 MG [14] = assay: Induction of apoptosis in human U87MG cells assessed as total apoptotic cells at 40 uM after 72 hrs by annexin V-FITC/PI staining-based flow cytometric analysis (reference value: 6.64%); assay type: functional, U-87MG ATCC
U-87 MG [15] = assay: Induction of apoptosis in human U87MG cells assessed as early apoptotic cells at 40 uM after 72 hrs by annexin V-FITC/PI staining-based flow cytometric analysis (reference value: 3.41%); assay type: functional, U-87MG ATCC
U-87 MG [16] = assay: Induction of apoptosis in human U87MG cells assessed as viable cells at 40 uM after 72 hrs by annexin V-FITC/PI staining-based flow cytometric analysis (reference value: 93.12%); assay type: functional, U-87MG ATCC; settings: read-out: Activity
U-87 MG [17] = assay: Induction of apoptosis in human U87MG cells assessed as necrotic cells at 40 uM after 72 hrs by annexin V-FITC/PI staining-based flow cytometric analysis (reference value: […]); assay type: functional, U-87MG ATCC
U-87 MG [18] = assay: Induction of apoptosis in human U87MG cells assessed as late apoptotic cells at 40 uM after 72 hrs by annexin V-FITC/PI staining-based flow cytometric analysis (reference value: 3.23%); assay type: functional, U-87MG ATCC

| Compound | inhibition (Staphylococcus aureus) | inhibition (Escherichia coli) | IC50 (U-251) [µM] | IC50 (SW-620) [µM] | IC50 (U-87 MG [3]) [µM] | IC50 (HCT-15) [µM] | also measured |
| --- | --- | --- | --- | --- | --- | --- | --- |
| CCCC(=O)OC/C=C/c1ccc(OC(=O)CC(C)C)c(OC)c1 | inactive | inactive |  |  |  |  |  |
| CC[C@H](C)C(=O)Oc1ccc(/C=C/COC(C)=O)cc1OC | inactive | inactive | 12.9 | 0.99 | 0.48 | 4.58 | viability at 20 µM (U-87 MG [1]): 54.5%; Activity (U-87 MG [2]): 36.12%; inhibition (U-251): Dose-dependent effect; inhibition (SW-620): Dose-dependent effect; inhibition (U-87 MG [3]): Dose-dependent effect; Activity (U-87 MG [4]): 45.14%; Activity (U-87 MG [5]): 0.37%; Activity (U-87 MG [6]): 9.02%; Activity (U-87 MG [7]): Active; Activity (U-87 MG [8]): Active; inhibition (HCT-15): Dose-dependent effect |
| C/C(=C\CO)CCC[C@H](C)CCC[C@H](C)CCCC(C)C [TRANS-PHYTOL] | inactive | inactive | 27.8 | 5.85 | 8.02 | 22.5 |  |
| COc1cccc2c1C(=O)c1c(O)c3c(c(O)c1C2=O)C[C@@](O)(C(=O)CO)C[C@@H]3O[C@H]1C[C@H](N)[C@H](O)[C@H](C)O1 [DOXORUBICIN] | inactive | inactive | 2.2 | 1.33 | 0.93 | 1.13 | viability at 10 µM (U-87 MG [9]): 68.2%; Activity (U-87 MG [10]): 31.17%; Activity (U-87 MG [11]): 20.15%; Activity (U-87 MG [12]): 0.6%; Activity (U-87 MG [13]): 11.02% |
| CCCCC(=O)OC/C=C/c1ccc(OC(=O)CCCC)c(OC)c1 | inactive | inactive |  |  |  |  |  |
| COC(=O)/C=C/c1ccc(O)c(OC)c1 | inactive | inactive |  |  |  |  |  |
| CCCCCCCCCCCCCCCCCCCCOC(=O)/C=C/c1ccc(O)cc1 | inactive | inactive |  |  |  |  |  |
| COc1cc(/C=C/COC(=O)CC(C)C)ccc1OC(=O)CC(C)C | inactive | inactive |  |  |  |  |  |
| CC(C)[C@@H](C)/C=C/[C@@H](C)[C@H]1CCC2=C3C=CC4=CC(=O)CC[C@]4(C)[C@H]3CC[C@@]21C | inactive | inactive |  |  |  |  |  |
| CCCC(=O)c1c(O)cc(O)cc1O[C@@H]1O[C@H](CO)[C@@H](O)[C@H](O)[C@H]1O | inactive | inactive | 19.7 | 0.41 | 3.89 | 1.91 |  |
| CC(C)[C@H](C)/C=C/[C@@H](C)[C@H]1CCC2=C3C=CC4=CC(=O)CC[C@]4(C)[C@H]3CC[C@@]21C | inactive | inactive |  |  |  |  |  |
| CCC(=O)Oc1ccc(/C=C/COC(C)=O)cc1OC | inactive | inactive |  |  |  |  |  |
| CCCC(=O)Oc1ccc(/C=C/COC(=O)CC(C)C)cc1OC | inactive | inactive |  |  |  |  |  |
| COc1cc(/C=C/COC(=O)C(C)C)ccc1OC(C)=O | inactive | inactive |  |  |  |  |  |
| O=C(/C=C/c1ccc(O)c(O)c1)O[C@@H]1C[C@](O)(C(=O)O)C[C@@H](OC(=O)/C=C/c2ccc(O)c(O)c2)[C@H]1O | inactive | inactive |  |  |  |  |  |
| CCCCCCCCCCCCCCCCCCCCOC(=O)/C=C/c1ccc(O)c(OC)c1 | inactive | inactive | 26.8 | 5.25 | 5.24 | 15.1 |  |
| COc1cc(/C=C/CO)ccc1O | inactive | inactive |  |  |  |  |  |
| O=C(/C=C/c1ccc(O)c(O)c1)O[C@@H]1[C@H](O)C[C@@](O)(C(=O)O)C[C@H]1OC(=O)/C=C/c1ccc(O)c(O)c1 | inactive | inactive |  |  |  |  |  |

| Compound | inhibition (Staphylococcus aureus) | inhibition (Escherichia coli) | IC50 (U-251) [µM] | IC50 (SW-620) [µM] | IC50 (U-87 MG [3]) [µM] | IC50 (HCT-15) [µM] | also measured |
| --- | --- | --- | --- | --- | --- | --- | --- |
| CCCC(=O)OC/C=C/c1ccc(OC(C)=O)c(OC)c1 | inactive | inactive | 33.3 | 10.2 | 18.5 | 22.8 |  |
| COc1cc(/C=C/COC(C)=O)ccc1OC(=O)C(C)C | inactive | inactive |  |  |  |  |  |
| COc1cc(/C=C/C(=O)O)ccc1O | inactive | inactive |  |  |  |  |  |
| COc1cc(/C=C/COC(C)=O)ccc1OC(C)=O | inactive | inactive | 9.71 | 0.36 | 1.06 | 3.26 | Activity (U-87 MG [14]): 57.33%; Activity (U-87 MG [15]): 21.62%; inhibition (U-251): Dose-dependent effect; viability at 40 µM (U-87 MG [16]): 42.1%; inhibition (SW-620): Dose-dependent effect; inhibition (U-87 MG [3]): Dose-dependent effect; Activity (U-87 MG [17]): 0.57%; Activity (U-87 MG [7]): Active; Activity (U-87 MG [8]): Active; Activity (U-87 MG [18]): 35.71%; inhibition (HCT-15): Dose-dependent effect |
| CCCCCC(=O)OC/C=C/c1ccc(OC(=O)CCCCC)c(OC)c1 | inactive | inactive |  |  |  |  |  |
| CCCCCCCC(=O)OC/C=C/c1ccc(OC(=O)CCCCCCC)c(OC)c1 | inactive | inactive |  |  |  |  |  |
| O=C(/C=C/c1ccc(O)c(O)c1)O[C@H]1[C@H](O)C[C@](O)(C(=O)O)C[C@H]1OC(=O)/C=C/c1ccc(O)c(O)c1 | inactive | inactive |  |  |  |  |  |
| COc1cc(/C=C/COC(=O)C(C)C)ccc1OC(=O)C(C)C | inactive | inactive | > 50 | 35.5 | 29.4 | 34.6 |  |
| CCC(=O)OC/C=C/c1ccc(OC(C)=O)c(OC)c1 | inactive | inactive |  |  |  |  |  |
| CC1=C(C)C(=O)C(CC[C@](C)(O)CCC[C@H](C)CCC[C@H](C)CCCC(C)C)=C(C)C1=O | inactive | inactive |  |  |  |  |  |
| CCCC(=O)Oc1ccc(/C=C/COC(C)=O)cc1OC | inactive | inactive | 45.7 | 7.59 | 10.5 | 17.1 |  |
| CC[C@H](C)C(=O)OC/C=C/c1ccc(OC(=O)[C@@H](C)CC)c(OC)c1 | inactive | inactive |  |  |  |  |  |
| CCCCCCC(=O)OC/C=C/c1ccc(OC(=O)CCCCCC)c(OC)c1 | inactive | inactive |  |  |  |  |  |
| CCCC(=O)OC/C=C/c1ccc(OC(=O)CCC)c(OC)c1 | inactive | inactive | > 50 | 7.85 | 17.3 | 28.8 |  |
| CCC(=O)OC/C=C/c1ccc(OC(=O)CC)c(OC)c1 | inactive | inactive | 52.6 | 47.4 | 28.8 | 29.6 |  |
| CC[C@H](C)C(=O)OC/C=C/c1ccc(OC(C)=O)c(OC)c1 | inactive | inactive | 28.1 | 21.9 | 15 | 34.1 |  |
| O=c1c(O[C@@H]2O[C@H](CO)[C@@H](O)[C@H](O)[C@H]2O)c(-c2ccc(O)cc2)oc2cc(O)cc(O)c12 [ASTRAGALIN] | inactive | inactive | 37.6 | 4.6 | 3.12 | 23.5 |  |

Source: ChEMBL document CHEMBL3588768, “Synthesis and bioactivity of tripolinolate A from Tripolium vulgare and its analogs” (Bioorg Med Chem Lett, 2015)
